Data taken from ChEMBL document CHEMBL3098012, “A novel tamoxifen derivative, ridaifen-F, is a nonpeptidic small-molecule proteasome inhibitor” (Eur J Med Chem, 2014).
Active and inactive are the calls of the source. The calls are words filed in the database; no cut-off is given here. Peptide text beside a SMILES is read from it. * marks the point of attachment. Cbz = O=C(OCc1ccccc1)*

How the values were obtained:
[1] = Cytotoxicity against ER-negative HEK293 cells after 48 hrs by MTT assay; format: cell-based; conditions: human
Method in brief: (§1)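 HEK293 (DMEM) or HL-60 (IMDM) cells, each with 10% FBS plus penicillin/streptomycin, seeded 5×10^3 cells/well in duplicate. Exposed 48 h to compound at […]. MTT reduction read as 560/750 nm absorbance ratio after HCl/2-propanol extraction. CyT50 from inhibition curve; means of triplicate.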

[2] = target: T1, Proteasome Macropain subunit MB1 (Homo sapiens, UniProt P28074); assay: Inhibition of chymotrypsin-like activity of human 20S proteasome beta 5 subunit assessed as hydrolysis of succinyl-LLVY-AMC fluorogenic substrate measured for 1 hr by fluorometric analysis
T1 sequence (P28074 whole entry): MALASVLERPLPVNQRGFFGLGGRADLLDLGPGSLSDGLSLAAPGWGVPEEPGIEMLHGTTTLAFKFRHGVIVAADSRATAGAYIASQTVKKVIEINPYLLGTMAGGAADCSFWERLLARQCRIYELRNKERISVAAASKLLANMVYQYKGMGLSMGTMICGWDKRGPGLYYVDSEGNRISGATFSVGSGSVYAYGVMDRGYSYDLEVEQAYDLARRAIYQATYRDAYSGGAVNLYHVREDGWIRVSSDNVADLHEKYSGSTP
Method in brief: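 Purified human 20S proteasome (0.1 µg) incubated at 37 °C with 50 µM succinyl-LLVY-AMC (CT-L) or 20 µM Z-LLE-AMC (PGPH) and compound at 0.01–10 µM in 25 mM HEPES, 0.5 mM EDTA, 0.03% SDS. IC50 taken from inhibition curve; means of three experiments.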

HL-60 = assay: Cytotoxicity against […] human HL60 cells after 48 hrs by MTT assay; format: functional; conditions: HL-60, 48 h; method in brief: as §1
[3] = target: T1, Proteasome Macropain subunit MB1; assay: Noncompetitive inhibition of chymotrypsin-like activity of human 20S proteasome beta 5 subunit assessed as hydrolysis of succinyl-LLVY-AMC fluorogenic substrate Lineweaver-Burk plot analysis
Homo sapiens [4] = species: Homo sapiens; assay: Inhibition of cathepsin (unknown origin) at >10 uM
Homo sapiens [5] = species: Homo sapiens; assay: Inhibition of calpain (unknown origin) at >10 uM
HeLa [6] = assay: Induction of apoptosis in human HeLa cells assessed as PARP cleavage at 1 to 60 uM after 24 hrs by Western blotting analysis; format: functional, cell-based
Method in brief: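 HeLa cells seeded 4×10^5 cells/well, incubated 24 h with varying compound concentrations; PARP cleavage detected in lysates by Western blotting.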

[7] = target: T2, Proteasome component C5 (Homo sapiens) (UniProt P20618); assay: Inhibition of biotin-labeled belactosin A binding to human 20S proteasome beta 1 subunit at 1 to 100 uM preincubated for 1 hr followed by biotin-labeled belactosin A treatment measured after 1 hr by Western blotting analysis
T2 sequence (whole entry): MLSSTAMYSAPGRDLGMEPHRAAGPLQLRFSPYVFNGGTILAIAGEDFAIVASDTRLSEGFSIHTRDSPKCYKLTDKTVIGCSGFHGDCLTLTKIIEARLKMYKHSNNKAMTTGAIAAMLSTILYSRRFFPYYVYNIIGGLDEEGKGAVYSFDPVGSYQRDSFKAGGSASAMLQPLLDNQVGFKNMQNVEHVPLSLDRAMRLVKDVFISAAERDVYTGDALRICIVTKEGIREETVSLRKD
Method in brief: (§2)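 Purified human 20S proteasomes preincubated with varying inhibitor concentrations 1 h at 37 °C, then biotin-belactosin A added at 1 μM for a further 1 h. Proteins separated by SDS-PAGE, blotted to PVDF, blocked with 5% skim milk; biotin-labeled subunits detected with streptavidin-HRP and ECL. MG132 used as control.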

[8] = target: Proteasome Macropain subunit (Homo sapiens) (UniProt P49721); assay: Inhibition of biotin-labeled belactosin A binding to human 20S proteasome beta 2 subunit at 1 to 100 uM preincubated for 1 hr followed by biotin-labeled belactosin A treatment measured after 1 hr by Western blotting analysis; method in brief: as §2
Sequence of Proteasome Macropain subunit (Homo sapiens) (P49721 whole entry): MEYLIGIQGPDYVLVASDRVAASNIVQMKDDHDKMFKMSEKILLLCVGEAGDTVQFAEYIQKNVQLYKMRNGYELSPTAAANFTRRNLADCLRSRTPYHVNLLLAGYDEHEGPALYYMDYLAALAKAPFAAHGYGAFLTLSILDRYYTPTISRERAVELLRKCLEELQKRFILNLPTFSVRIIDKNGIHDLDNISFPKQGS

[9] = target: T2, Proteasome component C5 (Homo sapiens); conditions: 10 to 20 uM
[10] = target: T3, Proteasome Macropain subunit MB1 (Homo sapiens) (UniProt P28074); conditions: 10 to 20 uM
T3 sequence (whole entry): T1 sequence (P28074 whole entry)

HeLa [11] = assay: Inhibition of proteasome in human HeLa cells assessed as accumulation of ubiquitinated proteins at 10 uM after 24 hrs by Western blotting analysis; format: cell-based
Method in brief: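 HeLa cells, 4×10^5 cells/well, treated 24 h with compound; vehicle control 0.25% DMSO. Lysed in Tris–HCl/2% SDS/glycerol buffer with protease and phosphatase inhibitors; 30 µg protein run on SDS-PAGE, PVDF blot probed with anti-ubiquitin (1:200), actin as loading reference, HRP secondary, ECL detection.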

HeLa [12] = assay: Cell cycle arrest in human HeLa cells assessed as accumulation at sub G1 phase at 10 uM after 24 hrs by propidium iodide staining-based flow cytometric analysis (reference value: 2.2%); format: functional
[13] = target: Proteasome Macropain subunit (Homo sapiens) (UniProt P49721); conditions: 10 to 20 uM

| Structure (SMILES) | CC50 at 48 h [1] | IC50 [2] | CC50 (HL-60) | inhibition (Homo sapiens [4]) | inhibition (Homo sapiens [5]) | further results |
| --- | --- | --- | --- | --- | --- | --- |
| CC(c1ccc(OCCN2CCCCCC2)cc1)c1ccc(OCCN2CCCCCC2)cc1 | 8.12 µM | 0.8 µM | 21.4 µM | – | – | – |
| C(=C(c1ccc(OCCN2CCCCCC2)cc1)c1ccc(OCCN2CCCCCC2)cc1)c1ccccc1 | 6.06 µM | 0.58 µM | 9.73 µM | – | – | Ki [3]: 0.87 µM |
| CCC(=C(c1ccc(OCCN2CCOCC2)cc1)c1ccc(OCCN2CCOCC2)cc1)c1ccccc1 | – | 7.19 µM | – | inactive | inactive | – |
| C=C(c1ccc(OCCN2CCCCCC2)cc1)c1ccc(OCCN2CCCCCC2)cc1 | 9.8 µM | 1.04 µM | 10.7 µM | – | – | – |
| CCC(=C(c1ccc(OCCN2CCCCC2)cc1)c1ccc(OCCN2CCCCC2)cc1)c1ccccc1 | – | > 10 µM | – | inactive | inactive | – |
| CCCCCCC(CCCCCC)=C(c1ccc(OCCN2CCCCCC2)cc1)c1ccc(OCCN2CCCCCC2)cc1 | > 30 µM | > 10 µM | > 30 µM | – | – | – |
| CCC(=C(c1ccc(OCCN2CCCC2)cc1)c1ccc(OCCN2CCCC2)cc1)c1ccccc1 | – | 6.56 µM | – | inactive | inactive | – |
| CCCCCC(CCCCC)=C(c1ccc(OCCN2CCCCCC2)cc1)c1ccc(OCCN2CCCCCC2)cc1 | 14.5 µM | > 10 µM | > 30 µM | – | – | – |
| CCC(=C(c1ccc(OCCCN2CCCC2)cc1)c1ccc(OCCCN2CCCC2)cc1)c1ccccc1 | – | > 10 µM | – | inactive | inactive | – |
| CCCC(CCC)=C(c1ccc(OCCN2CCCCCC2)cc1)c1ccc(OCCN2CCCCCC2)cc1 | > 30 µM | 3.38 µM | > 30 µM | – | – | – |
| CCC(=C(c1ccc(OCCN(CC)CC)cc1)c1ccc(OCCN(CC)CC)cc1)c1ccccc1 | – | > 10 µM | – | inactive | inactive | – |
| c1ccc(Cc2ccc(OCCN3CCCCCC3)cc2)cc1 | 27 µM | > 10 µM | > 30 µM | – | – | Activity (HeLa [6]): inactive; inhibition [7]: Active; inhibition [8]: Active |
| CC(=C(c1ccc(OCCN2CCCCCC2)cc1)c1ccc(OCCN2CCCCCC2)cc1)c1ccccc1 | 18.9 µM | 0.9 µM | 6.87 µM | – | – | – |
| CC(C)C[C@@H](C=O)NC(=O)[C@H](CC(C)C)NC(=O)[C@H](CC(C)C)NC(=O)OCc1ccccc1 [MG-132] (Cbz-Leu-Leu-Leu-aldehyde) | – | – | – | – | – | inhibition [9]: Active; inhibition [10]: Active; inhibition (HeLa [11]): Active; Activity (HeLa [12]): 5.6%; inhibition [13]: Active |
| c1ccc(C(=C(c2ccc(OCCN3CCCCCC3)cc2)c2ccc(OCCN3CCCCCC3)cc2)c2ccccc2)cc1 | 23.2 µM | 1.18 µM | > 30 µM | – | – | Ki [3]: 1.1 µM |
